Activity calls are given as the source filed them. The rule behind the calls is not given here.
Experiments:
[1] = molecular target: T1, Histone-lysine N-methyltransferase 2A (Homo sapiens, UniProt Q03164); assay: Inhibition of MLL1 (unknown origin) in human MV4-11 cells assessed as decrease in H3Kme1 level at 1 to 10 uM measured after 7 days by Western blot analysis; type: cell-based; settings: dose 1-10 µM, time 7.0 day
In short: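 MV4-11 cells exposed to 1, 2.5, 5 and 10 μM; H3K4me1/me2/me3 assessed by Western blot with histone H3 as loading control. Blots blocked in 1% BSA 1 h, primary antibody overnight at 4 °C, DyLight 800 secondary 1 h at 37 °C, infrared imaging.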

MOLM-13 = assay: Antiproliferative activity against human MOLM-13 cells assessed as cell viability incubated for 72 hrs by CCK8 assay; type: functional, cell-based; settings: MOLM-13, 72 h
In short: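 Cells seeded at 3000–6000 per well, exposed to inhibitor at several concentrations for 72 h; viability read with CCK8 kit. MV4-11 and K562 grown in modified IMDM + 10% FBS, pen/strep; MOLM-13 in RPMI-1640 + 10% FBS; HUVEC in modified DMEM + 10% FBS; 37 °C, 5% CO2. IC50 as mean ± SD of three independent experiments.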

[2] = molecular target: Histone-lysine N-methyltransferase EZH2 (Homo sapiens, UniProt Q15910); assay: Inhibition of EZH2 (unknown origin) assessed as effect on H3K27 methylation incubated for 30 mins by Alphascreen assay
Sequence of Histone-lysine N-methyltransferase EZH2 (Q15910 whole entry): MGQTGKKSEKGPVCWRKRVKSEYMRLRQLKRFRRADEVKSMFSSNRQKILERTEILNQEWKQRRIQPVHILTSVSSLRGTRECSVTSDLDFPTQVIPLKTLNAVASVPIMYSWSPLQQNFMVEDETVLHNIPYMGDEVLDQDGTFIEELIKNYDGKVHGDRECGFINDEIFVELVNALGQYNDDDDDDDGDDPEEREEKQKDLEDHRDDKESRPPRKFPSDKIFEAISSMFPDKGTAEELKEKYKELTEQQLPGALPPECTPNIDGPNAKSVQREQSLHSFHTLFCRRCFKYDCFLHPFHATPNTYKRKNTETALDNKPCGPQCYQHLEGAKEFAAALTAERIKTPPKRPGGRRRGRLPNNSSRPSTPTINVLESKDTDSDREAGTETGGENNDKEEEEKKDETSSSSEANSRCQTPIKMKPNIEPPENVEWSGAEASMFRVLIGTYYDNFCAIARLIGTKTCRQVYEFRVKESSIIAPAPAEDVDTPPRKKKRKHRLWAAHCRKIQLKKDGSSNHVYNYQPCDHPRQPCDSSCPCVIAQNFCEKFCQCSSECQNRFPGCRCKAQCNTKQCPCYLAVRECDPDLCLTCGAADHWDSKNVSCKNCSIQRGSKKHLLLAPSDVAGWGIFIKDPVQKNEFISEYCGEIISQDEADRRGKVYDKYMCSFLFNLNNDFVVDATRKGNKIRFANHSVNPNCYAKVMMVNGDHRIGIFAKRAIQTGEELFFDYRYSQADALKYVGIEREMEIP
In short: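 AlphaScreen: enzyme, SAM and compound mixed in 10 mM PBS for 30 min at room temperature; acceptor beads and substrate antibody added, 30 min at room temperature, then streptavidin donor beads; read on AlphaScreen reader.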

[3] = Half life in Sprague-Dawley rat at 10 mg/kg, po measured upto 24 hrs by LC-MS/MS analysis; type: ADME, organism-based; settings: in vivo
In short: (§1)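 Male SD rats, 6–8 weeks, 220 ± 30 g; single oral dose 10 mg/kg (n = 3). Plasma sampled at 0, 0.25, 0.5, 1, 2, 4, 6, 8 and 24 h, stored at −80 °C, quantified by LC-MS/MS; parameters reported as mean ± SEM.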

[4] = Tmax in Sprague-Dawley rat at 10 mg/kg, po measured upto 24 hrs by LC-MS/MS analysis; type: ADME, organism-based; settings: in vivo; in short: as §1
[5] = Oral bioavailability in Sprague-Dawley rat at 10 mg/kg measured upto 24 hrs by LC-MS/MS analysis; type: ADME, organism-based; settings: in vivo
In short: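 Bioavailability from paired rat groups (male SD, n = 3 each): 10 mg/kg oral vs 2 mg/kg i.v.; plasma sampled to 24 h and measured by LC-MS/MS.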

MV4-11 = assay: Antitumor activity against human MV4-11 cells xenografted in Balb/c nude mouse assessed as tumor weight inhibition at 40 mg/kg, po administered daily for 21 days relative to control; type: functional; settings: MV4-11, po, 504 h, time 21 day
In short: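 MV4-11 flank xenografts (~5 × 10^6 cells) in female BALB/c nude mice, 6 per group; daily oral dosing (40, 80, 120 mg/kg) or saline vehicle for 21 days, then tumors excised and weighed.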

[6] = molecular target: T1, Histone-lysine N-methyltransferase 2A; assay: Inhibition of MLL1 (unknown origin) in human MV4-11 cells assessed as decrease in Meis1 mRNA level at 1 to 10 uM measured after 7 days by RT-PCR analysis; type: cell-based
In short: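 MV4-11 cells treated 7 days at 0, 1, 2.5, 5, 10 μM; total RNA extracted with TRIzol and Hoxa9/Meis1 transcripts measured by quantitative RT-PCR, in triplicate (n = 3); Student's t-tests.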

T1 sequence (Q03164 1-2718 limits assumed): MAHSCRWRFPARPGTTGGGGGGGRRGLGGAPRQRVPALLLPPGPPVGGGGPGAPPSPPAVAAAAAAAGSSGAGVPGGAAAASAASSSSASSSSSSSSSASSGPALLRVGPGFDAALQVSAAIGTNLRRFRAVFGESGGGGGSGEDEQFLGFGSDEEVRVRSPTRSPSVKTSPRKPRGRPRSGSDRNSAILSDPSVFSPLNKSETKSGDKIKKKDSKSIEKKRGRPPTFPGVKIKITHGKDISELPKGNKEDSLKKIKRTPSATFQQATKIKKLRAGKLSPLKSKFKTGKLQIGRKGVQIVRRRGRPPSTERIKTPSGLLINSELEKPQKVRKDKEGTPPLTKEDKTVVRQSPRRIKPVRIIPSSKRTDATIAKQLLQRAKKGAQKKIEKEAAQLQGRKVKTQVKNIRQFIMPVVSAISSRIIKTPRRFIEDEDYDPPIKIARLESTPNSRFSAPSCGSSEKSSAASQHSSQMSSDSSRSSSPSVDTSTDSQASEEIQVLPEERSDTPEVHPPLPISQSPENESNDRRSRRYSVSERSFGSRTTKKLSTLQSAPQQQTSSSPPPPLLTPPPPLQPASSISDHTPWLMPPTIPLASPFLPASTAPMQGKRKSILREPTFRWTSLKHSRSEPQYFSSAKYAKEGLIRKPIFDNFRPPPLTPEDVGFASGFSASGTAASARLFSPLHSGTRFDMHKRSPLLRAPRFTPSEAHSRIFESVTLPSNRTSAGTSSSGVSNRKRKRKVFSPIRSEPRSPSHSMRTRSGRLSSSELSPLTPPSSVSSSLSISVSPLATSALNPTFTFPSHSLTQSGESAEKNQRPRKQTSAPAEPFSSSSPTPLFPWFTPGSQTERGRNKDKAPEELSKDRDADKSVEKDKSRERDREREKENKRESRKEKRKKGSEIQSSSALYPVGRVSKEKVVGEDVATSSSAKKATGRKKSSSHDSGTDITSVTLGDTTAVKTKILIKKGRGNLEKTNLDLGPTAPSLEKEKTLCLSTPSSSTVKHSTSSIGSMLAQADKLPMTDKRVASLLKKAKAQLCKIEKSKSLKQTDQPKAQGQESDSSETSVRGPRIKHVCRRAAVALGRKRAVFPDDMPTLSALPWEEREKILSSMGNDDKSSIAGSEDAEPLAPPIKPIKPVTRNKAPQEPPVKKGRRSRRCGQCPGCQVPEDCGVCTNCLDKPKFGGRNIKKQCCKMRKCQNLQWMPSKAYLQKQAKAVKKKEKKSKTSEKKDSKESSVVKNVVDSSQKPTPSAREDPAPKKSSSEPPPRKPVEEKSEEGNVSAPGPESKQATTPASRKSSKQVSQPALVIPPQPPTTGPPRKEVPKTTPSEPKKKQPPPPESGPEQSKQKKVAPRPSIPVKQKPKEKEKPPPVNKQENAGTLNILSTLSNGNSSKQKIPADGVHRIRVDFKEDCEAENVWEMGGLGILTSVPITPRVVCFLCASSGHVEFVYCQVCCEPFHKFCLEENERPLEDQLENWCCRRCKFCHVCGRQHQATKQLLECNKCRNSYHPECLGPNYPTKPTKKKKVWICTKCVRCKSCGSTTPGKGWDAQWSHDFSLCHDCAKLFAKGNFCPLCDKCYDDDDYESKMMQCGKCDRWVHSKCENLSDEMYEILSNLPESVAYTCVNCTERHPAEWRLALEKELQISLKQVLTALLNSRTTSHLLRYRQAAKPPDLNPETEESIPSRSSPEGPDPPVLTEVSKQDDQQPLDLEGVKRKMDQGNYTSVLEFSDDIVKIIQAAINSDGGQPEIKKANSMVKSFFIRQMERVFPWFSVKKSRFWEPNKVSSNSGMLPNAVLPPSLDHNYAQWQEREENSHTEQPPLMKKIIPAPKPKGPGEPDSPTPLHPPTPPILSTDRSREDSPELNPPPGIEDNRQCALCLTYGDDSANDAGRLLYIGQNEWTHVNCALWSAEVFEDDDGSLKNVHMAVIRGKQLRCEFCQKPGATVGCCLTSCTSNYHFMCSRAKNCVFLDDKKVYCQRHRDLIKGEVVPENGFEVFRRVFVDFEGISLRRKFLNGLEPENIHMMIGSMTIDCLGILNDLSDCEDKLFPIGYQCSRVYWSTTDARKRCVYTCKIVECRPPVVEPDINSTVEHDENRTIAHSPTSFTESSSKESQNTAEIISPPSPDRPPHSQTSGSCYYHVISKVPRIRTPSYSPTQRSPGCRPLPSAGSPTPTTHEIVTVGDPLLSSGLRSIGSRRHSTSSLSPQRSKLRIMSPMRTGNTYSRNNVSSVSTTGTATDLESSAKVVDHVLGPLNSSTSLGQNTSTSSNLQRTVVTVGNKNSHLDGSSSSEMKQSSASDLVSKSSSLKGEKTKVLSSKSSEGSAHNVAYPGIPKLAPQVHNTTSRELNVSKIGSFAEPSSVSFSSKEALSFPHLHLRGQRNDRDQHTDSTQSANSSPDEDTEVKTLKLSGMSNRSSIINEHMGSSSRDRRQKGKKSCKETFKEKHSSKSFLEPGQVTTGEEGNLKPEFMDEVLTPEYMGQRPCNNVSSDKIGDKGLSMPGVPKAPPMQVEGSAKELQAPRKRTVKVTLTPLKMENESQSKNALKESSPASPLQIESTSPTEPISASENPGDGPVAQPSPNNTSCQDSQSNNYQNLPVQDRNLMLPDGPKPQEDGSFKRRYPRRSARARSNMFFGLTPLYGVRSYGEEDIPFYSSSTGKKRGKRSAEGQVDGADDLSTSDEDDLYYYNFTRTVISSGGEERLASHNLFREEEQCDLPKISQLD
T1 sequence (Q03164 2719-3969 limits assumed): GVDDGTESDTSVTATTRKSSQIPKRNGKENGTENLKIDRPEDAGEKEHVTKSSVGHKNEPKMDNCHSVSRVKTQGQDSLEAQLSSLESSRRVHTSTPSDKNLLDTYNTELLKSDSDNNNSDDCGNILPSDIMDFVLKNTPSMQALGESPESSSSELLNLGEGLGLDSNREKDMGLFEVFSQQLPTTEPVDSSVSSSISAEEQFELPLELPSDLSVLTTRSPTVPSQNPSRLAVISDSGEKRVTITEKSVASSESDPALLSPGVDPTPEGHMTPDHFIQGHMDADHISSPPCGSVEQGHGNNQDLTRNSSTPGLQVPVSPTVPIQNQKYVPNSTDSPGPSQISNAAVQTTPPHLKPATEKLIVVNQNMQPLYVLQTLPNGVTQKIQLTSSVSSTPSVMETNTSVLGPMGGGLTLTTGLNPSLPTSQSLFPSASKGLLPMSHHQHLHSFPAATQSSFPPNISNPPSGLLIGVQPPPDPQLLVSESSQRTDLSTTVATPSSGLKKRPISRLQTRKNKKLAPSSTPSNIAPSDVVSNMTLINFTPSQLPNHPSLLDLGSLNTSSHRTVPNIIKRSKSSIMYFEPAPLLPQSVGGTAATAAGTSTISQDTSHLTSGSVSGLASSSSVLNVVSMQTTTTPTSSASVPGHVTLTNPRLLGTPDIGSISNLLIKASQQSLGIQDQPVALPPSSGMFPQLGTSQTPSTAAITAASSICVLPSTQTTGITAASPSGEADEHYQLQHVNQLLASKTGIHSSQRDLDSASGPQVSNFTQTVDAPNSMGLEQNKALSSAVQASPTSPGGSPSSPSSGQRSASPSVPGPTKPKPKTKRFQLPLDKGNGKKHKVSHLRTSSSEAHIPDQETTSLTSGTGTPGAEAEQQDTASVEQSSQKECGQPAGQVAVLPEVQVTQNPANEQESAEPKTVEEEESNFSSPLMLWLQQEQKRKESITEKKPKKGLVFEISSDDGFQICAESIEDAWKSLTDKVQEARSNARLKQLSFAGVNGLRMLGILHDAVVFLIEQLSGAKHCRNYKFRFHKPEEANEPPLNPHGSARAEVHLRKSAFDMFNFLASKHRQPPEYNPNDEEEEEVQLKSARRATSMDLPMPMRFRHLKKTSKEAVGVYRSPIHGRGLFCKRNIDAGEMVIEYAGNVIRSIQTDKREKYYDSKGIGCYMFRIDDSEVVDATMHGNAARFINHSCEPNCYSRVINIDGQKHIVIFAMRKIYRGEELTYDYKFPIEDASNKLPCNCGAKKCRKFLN

With CN1CCN(c2cc(F)c(-c3ccc(C(=O)N(C)C)cc3)cc2Nc2ncnc(Cl)c2N)CC1 the inhibition [1] was “Dose-Dependent Effect”, the IC50 (MOLM-13) was 13.1 µM and the IC50 [2] was > 100 µM. It also gave a half-life [3] of 4.94 h, a Tmax [4] of 2 h and a bioavailability [5] of 82.1%. For the same compound, the inhibition in vivo at 40 mg/kg (MV4-11) was 36.4% and the inhibition [6] was “Active”.
